We go through six compounds from ChEMBL document CHEMBL3739300, “Chemical Constituents from the Fruiting Bodies of Hexagonia apiaria and Their Anti-inflammatory Activity” (J Nat Prod, 2015).

Holding throughout (type): functional, cell-based
A short description of assay [1]: Antiinflammatory activity in human neutrophils assessed as inhibition of FMLP/CB-induced superoxide anion generation by spectrophotometry. Conditions: Neutrophil. The procedure, abridged:
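Neutrophils from healthy donors (20−30 y) isolated by dextran sedimentation, Ficoll (1.077 g/mL) centrifugation and hypotonic lysis, kept in Ca2+-free HBSS pH 7.4 at 4 °C. Cells (6 × 10^5/mL) with 0.5 mg/mL ferricytochrome c and 1 mM Ca2+, 37 °C 2 min, drug or 0.1% DMSO 5 min. Stimulated with 100 nM FMLP after 1 μg/mL cytochalasin B, 3 min. SOD-inhibitable (100 U/mL) absorbance at 550 nm; IC50, n = 3−4.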

The test system of another assay is Neutrophil. Kind of assay: (§1) Antiinflammatory activity in human neutrophils assessed as inhibition of FMLP/CB-induced elastase release. The procedure, abridged:
(§2)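 Donor neutrophils (isolated by dextran, Ficoll, hypotonic lysis; Ca2+-free HBSS pH 7.4) at 6 × 10^5/mL with 100 μM MeO-Suc-Ala-Ala-Pro-Val-p-nitroanilide. Equilibrated 37 °C 2 min, drug or 0.1% DMSO vehicle 5 min, then activated with 100 nM FMLP plus 0.5 μg/mL cytochalasin B. Absorbance at 405 nm monitored continuously; percent of FMLP/CB-activated drug-free control; IC50, n = 3−4.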

A short description of assay [2]: as §1. Conditions: Neutrophil. The procedure, abridged: as §2

Activity calls are given as the source filed them. No cut-off for these calls is given here.

For the compound `CC1=C(C)C2(C[C@@H](C)[C@H]3[C@@H](C[C@@]4(C)C5=C(CC[C@]34C)[C@@]3(C)CC[C@@H](O)C(C)(C)[C@@H]3CC5)O2)OC1=O` (some centres not stated), the IC50 in assay [1] is over 10 µM. Moreover, the inhibition entry in the assay on Neutrophil was “inactive”.

On to `CC1=C(C)C2(C[C@@H](C)[C@H]3[C@@H](C[C@@]4(C)C5=C(CC[C@]34C)[C@@]3(C)CC[C@@H](OC(=O)CC(=O)O)C(C)(C)[C@@H]3CC5)O2)OC1=O` (some centres not stated), for which the IC50 in assay [1] stood at 1.9 µM; in assay [2] it was 4.3 µM.

As to `C=C(CC[C@@H](C(=O)O)[C@H]1CC[C@@]2(C)C3=C(CC[C@]12C)[C@@]1(C)C[C@H](O)[C@H](O)C(C)(C)[C@@H]1CC3)C(C)C`, the results for the concentration for half-maximal inhibition (IC50) in assay [1] and in assay [2] were 6 µM and over 10 µM, respectively.

Consider `O=c1cc(N2CCOCC2)oc2c(-c3ccccc3)cccc12` [LY-294002], for which the half-inhibitory concentration (IC50) in assay [1] worked out at 0.4 µM; in assay [2], 1.5 µM.

Regarding `CC1=C(C)C2(C[C@@H](C)[C@H]3[C@@H](C[C@@]4(C)C5=C(CC[C@]34C)[C@@]3(C)CC[C@@H](O)[C@@](C)(C=O)[C@@H]3CC5)O2)OC1=O` (some centres not stated), in assay [1], the IC50 is over 10 µM. Also, the inhibition entry in the assay on Neutrophil is “inactive”.

Regarding `COC(=O)CC(=O)O[C@@H]1CC[C@]2(C)C3=C(CC[C@H]2C1(C)C)[C@]1(C)C[C@H]2OC4(C[C@@H](C)[C@@H]2[C@@]1(C)CC3)OC(=O)C(C)=C4C` (some centres not stated), the half-inhibitory concentration (IC50) in assay [1] was over 10 µM. The inhibition entry with Neutrophil was “inactive”.
